Measurements pooled from the literature.
Protocols differ between the studies behind these lines.
Target: Prostaglandin G/H synthase 2 (PTGS2, Homo sapiens, UniProt P35354)
Effect on: enzyme activity
Action: inhibitor
One construct used (P35354 18-604): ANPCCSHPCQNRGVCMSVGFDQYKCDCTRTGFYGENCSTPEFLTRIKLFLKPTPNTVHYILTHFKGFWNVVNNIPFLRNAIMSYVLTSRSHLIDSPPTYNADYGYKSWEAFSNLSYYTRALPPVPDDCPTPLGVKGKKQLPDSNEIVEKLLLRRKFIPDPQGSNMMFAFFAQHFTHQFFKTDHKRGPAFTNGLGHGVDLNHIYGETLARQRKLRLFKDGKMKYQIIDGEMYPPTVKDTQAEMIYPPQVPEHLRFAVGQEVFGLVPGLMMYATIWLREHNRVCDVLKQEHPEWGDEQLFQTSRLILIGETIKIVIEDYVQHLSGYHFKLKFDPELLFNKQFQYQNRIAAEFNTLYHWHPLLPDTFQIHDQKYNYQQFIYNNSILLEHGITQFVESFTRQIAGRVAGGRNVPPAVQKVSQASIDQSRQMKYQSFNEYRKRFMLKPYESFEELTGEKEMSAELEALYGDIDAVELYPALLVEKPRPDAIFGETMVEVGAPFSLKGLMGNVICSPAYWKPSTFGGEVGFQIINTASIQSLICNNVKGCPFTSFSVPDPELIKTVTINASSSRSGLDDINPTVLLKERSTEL

`O=C(O)c1cc(O)c(O)c(O)c1` gave an IC50 of 8.14 µM.
`O=C1Nc2ccccc2/C1=C/c1cn(-c2nc(N3CCCC3)nc(N3CCOCC3)n2)c2ccccc12` has an IC50 of 8 µM.
`O=c1cc(-c2ccc(O)c(O)c2)oc2cc(O)cc(O)c12` has an IC50 of 2.27 µM.
The IC50 of `Cc1ccn2c(Nc3ccc(F)cc3)c(-c3ccc(S(C)(=O)=O)cc3)nc2c1` is reported as 0.08 µM.
`O=Cc1cn(-c2nc(Cl)nc(N3CCOCC3)n2)c2ccccc12` has an IC50 of 10 µM.
`Cc1ccc(Nc2c(-c3ccc(S(C)(=O)=O)cc3)nc3cc(C)ccn23)cc1` gave an IC50 of 0.07 µM.
`CS(=O)(=O)c1ccc(-n2cc(/C=N/N=c3\[nH]c(-c4ccc([N+](=O)[O-])cc4)cs3)c(-c3ccc(Br)cc3)n2)cc1` has an IC50 of 11.5 µM.
The IC50 of `NS(=O)(=O)c1ccc(-c2ncc(Cl)cc2-c2nc3ccccc3s2)cc1` is reported as 0.21 µM (absorbance).
For `O=Cc1cn(-c2nc(N3CCCCC3)nc(N3CCOCC3)n2)c2ccccc12`, the IC50 was 0.7 µM.
The IC50 of `Cc1ccc(-c2nc3ccccc3s2)c(-c2ccc(S(C)(=O)=O)cc2)c1` is reported as 0.23 µM (absorbance).
`COc1ccc(Nc2c(-c3ccc(S(C)(=O)=O)cc3)nc3cc(C)ccn23)cc1` has an IC50 of 0.1 µM.
With `Cc1ccc(-c2nn(-c3ccc(S(C)(=O)=O)cc3)cc2/C=N\N=c2/[nH]c(-c3ccc([N+](=O)[O-])cc3)cs2)cc1` the IC50 was 11.3 µM.
With `O=C1Nc2ccccc2/C1=C/c1cn(-c2nc(N3CCCCC3)nc(N3CCOCC3)n2)c2ccccc12` the IC50 was 0.08 µM.
For `CCn1c(-c2nc3cc(C(=O)N4CCC[C@@H](N)C4)cc(OC)c3n2C)cc2cccnc21`, the IC50 was > 100 µM.
`NS(=O)(=O)c1ccc(-c2ncccc2-c2nc3ccccc3s2)cc1` has an IC50 of 0.69 µM (absorbance).
`COc1ccc(-c2nn(-c3ccc(S(C)(=O)=O)cc3)cc2/C=N/N=c2\[nH]c(-c3ccc(Br)cc3)cs2)cc1` has an IC50 of 18.6 µM.
The IC50 of `COc1ccc(Nc2c(-c3ccc(S(C)(=O)=O)cc3)nc3cccc(C)n23)cc1` is reported as 0.09 µM.
`CCOC(=O)c1cc(O)c(O)c(O)c1` has an IC50 of 13.4 µM.
For `O=C1/C(=C\c2cn(-c3nc(N4CCCC4)nc(N4CCOCC4)n3)c3ccccc23)c2ccccc2N1c1c(Cl)cccc1Cl`, the IC50 was 4 µM.
With `CC(=O)c1ccc(/N=N/c2cc(/C=C/C(=O)O)ccc2O)cc1` the IC50 was > 100 µM.
For `O=Cc1cn(-c2nc(N3CCCC3)nc(N3CCOCC3)n2)c2ccccc12`, the IC50 was 2 µM.
`Cc1cccc2nc(-c3ccc(S(C)(=O)=O)cc3)c(Nc3ccccc3)n12` has an IC50 of 0.07 µM.
With `COc1cc([C@H]2OC[C@H]3[C@@H]2CO[C@@H]3c2cc(OC)c(O)c(OC)c2)cc(OC)c1O` the IC50 was 2.49 µM (absorbance).
`CC(=O)c1cccc(N=Nc2c(C(=O)O)cc(O)c(O)c2O)c1` gave an IC50 of 5.51 µM.
For `CS(=O)(=O)c1ccc(-n2cc(/C=N/N=c3\[nH]c(-c4ccc(Br)cc4)cs3)c(-c3ccc(Br)cc3)n2)cc1`, the IC50 was 5.82 µM.
The IC50 of `CS(=O)(=O)c1ccc(-c2nc3ccccn3c2Nc2ccc(Cl)cc2)cc1` is reported as 0.07 µM.
`COC(=O)c1ccc(O)cc1` has an IC50 of 97.9 µM (absorbance).
The IC50 of `CS(=O)(=O)c1ccc(-n2cc(C=N/N=c3\[nH]c(-c4ccc(Br)cc4)cs3)c(-c3ccc([N+](=O)[O-])cc3)n2)cc1` is reported as 27.8 µM.
`Cc1cccn2c(Nc3ccc(F)cc3)c(-c3ccc(S(C)(=O)=O)cc3)nc12` has an IC50 of 0.07 µM.
`CC1=NN(c2cccc(Cl)c2)C(=O)/C1=C\c1cn(-c2nc(Cl)nc(N3CCOCC3)n2)c2ccccc12` gave an IC50 of 0.1 µM.
With `O=c1oc2c(O)c(O)cc3c(=O)oc4c(O)c(O)cc1c4c23` the IC50 was 4.62 µM.
`COc1ccc(Nc2c(-c3ccc(S(C)(=O)=O)cc3)nc3c(C)cccn23)cc1` gave an IC50 of 0.08 µM.
With `O=Cc1cn(-c2nc(N3CCOCC3)nc(N3CCOCC3)n2)c2ccccc12` the IC50 was 0.03 µM.
